Reference: ChEMBL document CHEMBL4513216, “Probing the Open Global Health Chemical Diversity Library for Multistage-Active Starting Points for Next-Generation Antimalarials” (ACS Infect Dis, 2020)

Assay: Toxicity liver stage against HepG2, at 10uM
Assay type: cell-based
Parameters: test concentration 10 uM, cell line HepG2-A16-CD81EGFP
Conditions: human, HepG2-A16-CD81EGFP cells; read-out: INHIBITION
Outline: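 Uninfected HepG2-A16-CD81EGFP cells, 3 × 10^3 per well, 1536-well, plated on prespotted compound at 10 μM final, parasite-free screening media added to match infected plates; puromycin 10 μM positive, DMSO 0.5% negative; run in parallel with 48 h PbLuc assay at 37 °C, 5% CO2; viability by CellTiter-Glo luminescence, normalized to controls.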

Structure (SMILES)	cytotoxicity at 10 µM [%]
COc1ccc(NC(=O)Nc2c(O)c3ccccc3oc2=O)cc1	-9.87
CCOc1nc2cnccc2n(CC(=O)NCCc2ccccc2)c1=O	-6.29
CSCC(C)(O)CNS(=O)(=O)Cc1ccc(F)cc1 (configuration not stated)	-1.12
CCCNC(=O)CSc1nnc2[nH]c(=O)cc(CC)n12	-17.3
Cn1c(C(F)(F)F)nn(CCNC(=O)NCc2ccccc2)c1=O	-27.3
NC(=O)CN1CCC(c2csc(Nc3cnccn3)n2)CC1	-2.19
Cc1cc(C)nc(Nc2nccnc2C2CCCN(CCO)C2)n1 (configuration not stated)	-0.0399
COc1ncc(CN2C[C@@H]3C[C@@H](O)CN3C[C@@H]2Cc2ccccc2)cn1	-6.86
CCC(=O)NC(Cc1cc(N(C)C)nc(C2CC2)n1)c1ccccc1 (configuration not stated)	0.301
O[C@H]1CCN(CCCOc2ccccc2F)C[C@@]12CCCO2	1.14
Cc1nc(C2CCN(C(=O)c3ccn(C)n3)CC2)c2sccn12	-4.66
CN(C)S(=O)(=O)N1CCCC1c1cccc(-n2ccnc2)n1 (configuration not stated)	-3.75
Cc1ncsc1CN1CC[C@](C)(O)[C@@H](Oc2cccc(F)c2)C1	-14.8
Cc1ccc(O)c(CNc2cccc(CN3CCSCC3)c2)n1	-7.94
COc1ccc(-c2nc(CSC3CCCCNC3=O)co2)cc1 (configuration not stated)	20.9
CCc1ccsc1C(=O)N(C)CCc1ccncc1	-0.386
CCC(C)C(=O)N(C)Cc1cc(F)ccc1N1CCC(OC)CC1 (configuration not stated)	-5.41
O=C1CCN(C(=O)C2(c3ccc(Br)cc3)CC2)CCN1	1.56
COc1ccccc1C(CNC(=O)NCc1cc[nH]n1)N1CCCC1 (configuration not stated)	-0.634
CSC(C)(C)CNC(=O)NC1CCN(CC(F)F)CC1	-5.12
CCc1nnc(CN2CCC(c3nc4cc(Cl)ccc4o3)CC2)o1	-0.956

Structure (SMILES)	cytotoxicity at 10 µM [%]
CC(CNC(=O)c1cc(Cl)ccc1F)N1CCCC1 (configuration not stated)	-4.43
O=C(NCCc1nnc2n1CCC2)NCC1(c2ccccc2F)CC1	0.833
COc1ccc(CNC(=O)NC2CCN(C)CC2)c(C(F)(F)F)c1	-12.2
CCc1nn(C)c2[nH]nc(NC(=O)c3ccccc3COC)c12	6.16
O=C(Nc1ccc(F)cc1)N(CCC(F)(F)F)C[C@H](O)CO	-7.8
CC(C)CSCCCNC(=O)C1CCOC1 (configuration not stated)	-5.81
CC(=O)N1CCC(n2nccc2-c2cnc(N3CCCC3)nc2)CC1	-0.00173
CO[C@H]1C[C@@H](O)C12CCN(CCCOc1ccc(C(N)=O)cc1)CC2	-5.66
CNc1ccc(C)cc1C(=O)N1CCCC2(CCNC2)C1 (configuration not stated)	-6.63
CCC(C)Nc1ccc(-c2nc(-c3cccc(OC)c3OC)no2)cn1 (configuration not stated)	24.8
N#Cc1c(N)nc2c(c1-c1c[nH]nc1C1CCCCC1)CNCC2	0.787
CC(C)CCn1cc(C(C(=O)O)N2CCCN(C3CCCC3)CC2)cn1 (configuration not stated)	-5.84
COCCCN1CC2(CCC1=O)CCN(Cc1cc(C)no1)CC2	4.08
Cc1c(C(=O)N2CCC3(CCC(=O)N(CCN(C)C)C3)CC2)ccn1C	-4.06
CS(=O)(=O)c1ccc(CN2CCCCC2c2cccc(F)c2)cc1 (configuration not stated)	-17.4
Cn1cc(CN2CCC(CCC(=O)Nc3ccccc3Cl)CC2)cn1	-2.98
Cc1nccn1CCC1CCN(C(=O)C2CC3(CCNCC3)CN2)CC1 (configuration not stated)	-1.64
O=C(O)C1(Oc2ccc3ccccc3c2)CCN(c2ccncc2)CC1	0.542
COCC(=O)N1CCc2cccc(S(=O)(=O)N3CCOCC3)c2C1	-5.42
Cc1cc(-c2cc(-c3cc(CC(=O)O)cs3)nc(N)c2C#N)oc1C	-6.25
O=C(c1cncc(NCC2COc3ccccc3C2)n1)N1CCCC1 (configuration not stated)	-6.53

Structure (SMILES)	cytotoxicity at 10 µM [%]
Cc1cccc2[nH]c(C3CCN(C(=O)c4cccnn4)CC3)nc12	11.2
COC1CCCN(C2CCN(c3cccc(-c4csc(C)n4)c3)CC2)C1 (configuration not stated)	0.929
CC(=O)NCC(=O)N1Cc2c(-c3cccc(C)c3)nc(N)nc2C1C (configuration not stated)	7.66
Cc1c(Cn2c(=O)cnc3ccccc32)cnn1C	-0.473
CSc1nccc(-c2cccc(-c3ccn(CC4COCCO4)n3)c2)n1 (configuration not stated)	-7.92
c1cc(C2CCN(c3ncnc4c3CCNCC4)CC2)ccn1	8.33
COC(=O)N1CCN(Cc2ccccc2Cl)CC1	-0.227
CCCC1(CO)CCCN(C(=O)CCCn2nc(C)cc2C)C1 (configuration not stated)	-9.53
COCCN(Cc1cnn(C)c1)CC1CCN(C(C)C)CC1	-9
COCC(O)CNC(=O)c1coc(COc2ccc3sc(C)nc3c2)n1 (configuration not stated)	10.8
Cn1c(=O)c2cc(C(=O)NCCOc3ccccc3)ccc2n(C)c1=O	-4.69
Cc1cc(Br)c(O)c(-c2nc(N3CCOCC3)sc2C)c1	74.4
c1ccc(-c2nnc3n2CCN(Cc2ccc4c(c2)OCCO4)C3)cc1	7.66
O=C(CCCN1CCOC1=O)Nc1cnn(-c2ccccc2Cl)c1	-4.56
O=C(CCc1cccc(Cl)c1Cl)N1CCOCC1c1ncon1 (configuration not stated)	-2.33
CC(C)c1ncc2c(n1)CN(Cc1nc(-c3cccnc3)no1)CC2	-18.7
COCCOc1cccc(C(=O)N2CCCC(n3ccnc3)C2)c1 (configuration not stated)	-17.1
CC(C)n1cc(CN2CCCN(C(=O)CN3CCCC3=O)CC2)cn1	-27.5
Cc1cnn(CC(=O)N2CCCN(Cc3cnn(C(C)C)c3)CC2)c1	-12.3
CC(NC(=O)CCCc1nc(C(C)(C)C)no1)c1ccccn1 (configuration not stated)	-5.81
CCOc1ccccc1OC1CCN(C(=O)c2c[nH]nn2)CC1	-2.48

Structure (SMILES)	cytotoxicity at 10 µM [%]
COc1ccc2c(c1)CCN2Cc1nc2c(cnn2C)c(=O)[nH]1	-10.3
CN(Cc1ccsc1)C(=O)Nc1ccc(N(C)C)nc1	-3.08
CCCc1n[nH]c(C2CN(C(=O)c3cc4c(s3)CCC4)CCO2)n1 (configuration not stated)	-10.1
CN1CCOC(CNCc2coc(-c3ccc(Cl)cc3)n2)C1 (configuration not stated)	-9.99
CCN(CC)C(CNC(=O)c1c(C)noc1C(C)C)c1ccsc1 (configuration not stated)	-12.2
Fc1ccc(-c2nc(CN3CCCC3Cn3cncn3)co2)cc1F (configuration not stated)	-5.58
Cc1cc(C)n(C2CN(CC(O)c3cc(F)ccc3F)C2)n1 (configuration not stated)	-15.1
CC(C)c1nc(CN(C)C2CCN(CCS(C)(=O)=O)C2)no1 (configuration not stated)	-13.4
NC(=O)CN1CCCN(C(=O)Cc2cccc(C(F)(F)F)c2)CC1	-3.05
CNc1snc(C)c1C(=O)N1CCCC(n2ccnc2)C1 (configuration not stated)	-13.8
CC(C)c1nc(C2CCCN2Cc2cc(=O)n(C)c(=O)n2C)no1 (configuration not stated)	-10.7
c1nc(N2CCOC(Cn3cncn3)C2)c2cc[nH]c2n1 (configuration not stated)	-7.97
Cc1ccc(CC(=O)N2CCCC2Cn2nc(C)cc2C)cn1 (configuration not stated)	-9.24
CC(Cn1cccn1)NCc1csc(COc2ccc(F)cc2)n1 (configuration not stated)	5.84
Cc1nc(CN2CCN(Cc3nccn3C)CC2)no1	3.44
Cc1cc(NC(=O)CN2CCOC(Cn3cccn3)C2)n(C)n1 (configuration not stated)	5.56
COc1c(CNCCNC(=O)c2cccc(C)c2)c(C)nn1C	-6.64
CCc1ccc(CN2CCC3(CC2)CNC(=O)CO3)o1	-16.5
O=c1cc(CN2C[C@@H]3CC[C@H]2CN(Cc2ccccc2)C3)[nH]c(=O)[nH]1	8.89
